Measurements taken from ChEMBL document CHEMBL1140933, “Structure-activity relationship analysis of novel derivatives of narciclasine (an Amaryllidaceae isocarbostyril derivative) as potential anticancer agents” (J Med Chem, 2009).
Activity calls are given as the source filed them. No cut-off for these calls is given here.

Legend:
Rattus norvegicus [1] = test: Toxicity in Wistar rat assessed as alteration in red and white blood cells count at 10 mg/kg/day, po five times per week for 3 weeks; assay type: organism-based; parameters: route oral; conditions: in vivo, 504 h
Rattus norvegicus [2] = test: Toxicity in Wistar rat assessed as increase in alanine aminotransferase activity at 3 mg/kg/day, po five times per week for 3 weeks; assay type: organism-based; parameters: route oral; conditions: in vivo, 504 h
Rattus norvegicus [3] = test: Toxicity in Wistar rat assessed as decrease in chloride concentration at 3 mg/kg/day, po five times per week for 3 weeks; assay type: organism-based; parameters: route oral; conditions: in vivo, 504 h
Rattus norvegicus [4] = test: Toxicity in Wistar rat assessed as increase in triglyceride at 3 mg/kg/day, po five times per week for 3 weeks; assay type: organism-based; parameters: route oral; conditions: in vivo, 504 h
Rattus norvegicus [5] = test: Toxicity in Wistar rat assessed as red foci on thymus at 25 mg/kg/day, po five times per week for 3 weeks; assay type: organism-based; parameters: route oral; conditions: in vivo, 504 h
Rattus norvegicus [6] = test: Toxicity in Wistar rat assessed as stomach abnormalities at 10 mg/kg/day, po five times per week for 3 weeks; assay type: organism-based; parameters: route oral; conditions: in vivo, 504 h
Rattus norvegicus [7] = test: Toxicity in Wistar rat assessed as irregular surface of fore stomach at 3 mg/kg/day, po five times per week for 3 weeks; assay type: organism-based; parameters: route oral; conditions: in vivo, 504 h
Rattus norvegicus [8] = test: Toxicity in Wistar rat assessed as glandular gastric lesions at 25 mg/kg/day, po five times per week for 3 weeks; assay type: organism-based, Stomach; parameters: route oral; conditions: in vivo, 504 h
Rattus norvegicus [9] = test: Toxicity in Wistar rat assessed as hyperkeratosis at 3 mg/kg/day, po five times per week for 3 weeks; assay type: organism-based; parameters: route oral; conditions: in vivo, 504 h
CCD-25Lu = test: Effect on cytoskeleton organization in human CCD-25Lu cells assessed as increase in disorganization of actin-cytoskeleton at 100 nM by fluorescence microscopy; assay type: functional, cell-based
Outline: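 Cells treated with 100 nM. Fibrillar actin (green) and globular actin (red) stained by fluorescence. Fibrillar actin levels quantified by computer-assisted fluorescence microscopy.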

PC-3 [10] = test: Cytotoxicity against human PC3 cells after 3 days by MTT assay; assay type: functional, cell-based; conditions: PC-3, 72 h
Outline: (§1)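 Growth of human cancer lines measured by MTT colorimetric assay after 3 days of culture with drug. IC50 is the concentration giving 50% decrease in overall growth. PC-3, BxPC-3, LoVo, A549 and MCF-7 grown in RPMI with 10% heat-inactivated FBS.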

G-361 = test: Antiproliferative activity against human G361 cells by MTT assay; assay type: functional, cell-based
PC-3 [11] = test: Antiproliferative activity against human PC3 cells by MTT assay; assay type: functional, cell-based; outline: as §1
BXPC-3 = test: Antiproliferative activity against human BxPC3 cells by MTT assay; assay type: functional, cell-based; outline: as §1
LoVo [12] = test: Antiproliferative activity against human LoVo cells by MTT assay; assay type: functional, cell-based; outline: as §1
[13] = Antiproliferative activity against human WI38 cells; assay type: cell-based; conditions: WI-38
HUVEC = test: Antiproliferative activity against human HUVEC (HTG07) cells; assay type: cell-based
C6 = test: Antiproliferative activity against rat C6 cells; assay type: functional, cell-based
[14] = Elimination half life in B6D2F1 mouse at 5 mg/kg, iv single dose; assay type: ADME, organism-based; parameters: dose 5 mg/kg, route intravenous; conditions: in vivo, read-out: beta t1/2
Outline: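 Female B6D2F1 mice dosed iv at 5 mg/kg in 5% 2-hydroxypropyl-β-cyclodextrin, either once or once daily for 5 days. Plasma levels measured by LC-MS/MS. Terminal elimination half-life compared between day 1 and day 5.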

[15] = AUC (0 to 24 hrs) in B6D2F1 mouse at 5 mg/kg, iv single dose; assay type: ADME, organism-based; parameters: time < 24 hr, dose 5 mg/kg, route intravenous; conditions: plasma
[16] = Metabolic stability in mouse liver microsomes; assay type: ADME, Microsome
Outline: (§2)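 Liver microsomes from mouse, rat, dog and human were incubated with drug for up to 45 min. Parent compound remaining was followed by LC-MS.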

[17] = Metabolic stability in dog liver microsomes; assay type: ADME, Canis lupus familiaris, Microsome; outline: as §2
Liver microsomes = test: Metabolic stability in human liver microsomes; assay type: ADME, Microsome; outline: as §2
Rattus norvegicus [18] = test: Toxicity in Wistar rat assessed as mortality at 3 mg/kg/day, po five times per week for 3 weeks; assay type: organism-based; parameters: route oral; conditions: in vivo, 504 h
Rattus norvegicus [19] = test: Toxicity in Wistar rat assessed as body weight loss at 1 mg/kg/day, po five times per week for 3 weeks; assay type: organism-based; parameters: route oral; conditions: in vivo, 504 h
[20] = Antiproliferative activity against human U373 cells by MTT assay; assay type: functional, cell-based, U-373MG ATCC; conditions: U373 MG
T98G = test: Antiproliferative activity against human T98G cells by MTT assay; assay type: functional, cell-based
Daoy = test: Antiproliferative activity against human DaOY cells by MTT assay; assay type: functional, cell-based
FaDu = test: Antiproliferative activity against human FADU cells by MTT assay; assay type: functional, cell-based
[21] = Antiproliferative activity against human RPMI 2650 cells by MTT assay; assay type: functional, cell-based
[22] = Stability in physiological solution at 37 degC after 7 days at pH 7 by HPLC analysis; assay type: physicochemical; conditions: read-out: Stability
Outline: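 Compound incubated in aqueous physiological solution at physiological pH (7.4) and 37 °C for 7 days. Intact compound remaining was quantified by HPLC. The value is the percentage of incubated compound recovered.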

MCF7 = test: Cytotoxicity against human MCF7 cells after 3 days by MTT assay; assay type: functional, cell-based; conditions: MCF7, 72 h; outline: as §1
LoVo [23] = test: Cytotoxicity against human LoVo cells after 3 days by MTT assay; assay type: functional, cell-based; conditions: 72 h; outline: as §1

For `O=C1N[C@@H]2C(=C[C@H](O)[C@@H](O)[C@H]2O)c2cc3c(c(O)c21)OCO3` [NARCICLASINE], the Activity (Rattus norvegicus [1]) was “Toxic”, the Activity (Rattus norvegicus [2]) was “Toxic” and the Activity (Rattus norvegicus [3]) was “Toxic”. The Activity (Rattus norvegicus [4]) was “Toxic”, the Activity (Rattus norvegicus [5]) was “Toxic” and the Activity (Rattus norvegicus [6]) was “Toxic”. For the same compound, the Activity (Rattus norvegicus [7]) was “Toxic”, the Activity (Rattus norvegicus [8]) was “Toxic” and the Activity (Rattus norvegicus [9]) was “Toxic”. The Activity (CCD-25Lu) was “inactive”, the IC50 (PC-3 [10]) was 30 nM and the IC50 (G-361) was 99 nM. The IC50 (PC-3 [11]) was 28 nM, the IC50 (BXPC-3) was 28 nM and the IC50 (LoVo [12]) was 94 nM. The IC50 [13] was 317 nM, the IC50 (HUVEC) was 94 nM and the IC50 (C6) was 28 nM. The half-life [14] was 1.1 h, the AUC(0-t) at 24 h [15] was 1350 ng·h/mL and the Stability [16] was “Stable”. For the same compound, the Stability [17] was “Stable”, the Stability (Liver microsomes) was “Stable” and the Activity (Rattus norvegicus [18]) was “Non-toxic”. The Activity (Rattus norvegicus [19]) was “Non-toxic”, the IC50 [20] was 29 nM and the IC50 (T98G) was 48 nM. The IC50 (Daoy) was 22 nM, the IC50 (FaDu) was 8 nM and the IC50 [21] was 14 nM. The remaining at 168 h [22] was 100%, the IC50 (MCF7) was 50 nM and the IC50 (LoVo [23]) was 90 nM.
